B1: Osa-1-4 twister ribozyme (parent)
chain: CCGCCUAACACUGCCAAUGCCGGUCCCAAGCCCGGAUAAAAGUGGAGGGGGCGG

In the series the parent is B1. The series is described as follows: self-cleavage, relative activity (ratio to wild type); higher = more cleavage; co-transcriptional. The gist of the method:
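In vitro transcription at 37 °C for 2 h allowed the twister ribozyme to cleave itself as it was made. Its 54-nucleotide Oryza sativa template had been synthesised with 97 % wild-type base and 1 % of each other base at the 48 positions downstream of the cleavage site. A template-switching oligonucleotide was used for reverse transcription, followed by PCR amplification and deep sequencing. Whether reads carried upstream sequence set the cleavage status, and relative activity is the fraction cleaved normalised to wild type.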
For the variant A41G G22A, the self-cleavage came to 0.48.

For the variant A41G G22U, the self-cleavage came out at 0.27.

For the variant A41G G22C, the self-cleavage stood at 0.05.

Take A40U C11G: the self-cleavage came out at 0.06.

For A40U C11U, the self-cleavage worked out at 0.33.

As to A40U C11A, the self-cleavage worked out at 0.1.

Regarding A41G G47A, the self-cleavage came to 0.1.

On to A41G G47U, for which the self-cleavage was found to be 0.08.

For A41G G47C, the self-cleavage was 0.07.

As for A41C G53A, the self-cleavage came to 0.73.

As to A41C G53U, the self-cleavage was found to be 0.28.

Regarding A41C G53C, the self-cleavage was 0.08.

Take A41C C52U: the self-cleavage turned out to be 1.03.

Consider A41C C52A, for which the self-cleavage stood at 0.94.

Turning to A41C C52G, the self-cleavage worked out at 1.04.

In the case of A40U G44U, the self-cleavage was 0.26.

With A40U G44C, the self-cleavage is 0.43.

With A40U G44A, the self-cleavage came to 0.25.

On to A41C G30A, for which the self-cleavage turned out to be 0.05.

As for A41C G30C, the self-cleavage turned out to be 0.05.

Turning to A41C G30U, the self-cleavage came out at 0.04.

Take A41C G49C: the self-cleavage amounted to 0.08.

For the variant A41C G49U, the self-cleavage came to 0.12.

In the case of A41C G49A, the self-cleavage came to 0.11.

For A41C U43C, the self-cleavage amounted to 0.22.

With A41C U43G, the self-cleavage amounted to 0.12.

As to A41C U43A, the self-cleavage came to 0.45.

As for A40U C21U, the self-cleavage came to 0.59.

With A40U C21G, the self-cleavage worked out at 0.05.

Turning to A40U C21A, the self-cleavage came out at 0.15.

Regarding A41C C27G, the self-cleavage was 0.06.

For A41C C27U, the self-cleavage turned out to be 0.12.

In the case of A41C C27A, the self-cleavage is 0.13.

As for A41G A7C, the self-cleavage came to 0.05.

Consider A41G A7U, for which the self-cleavage was 0.08.

With A41G A7G, the self-cleavage turned out to be 0.14.

Regarding A41C C33G, the self-cleavage amounted to 0.09.

As to A41C C33A, the self-cleavage is 0.13.

Consider A41C C33U, for which the self-cleavage is 0.7.

With A40U G50U, the self-cleavage amounted to 0.34.

Consider A40U G50A, for which the self-cleavage turned out to be 0.43.

As to A40U G50C, the self-cleavage was determined as 0.18.

A40U G49C: the self-cleavage came to 0.05.

As for A40U G49U, the self-cleavage was 0.08.

Turning to A40U G49A, the self-cleavage was 0.07.

As for A41G C31G, the self-cleavage was found to be 0.11.

Regarding A41G C31U, the self-cleavage was 0.17.

Regarding A41G C31A, the self-cleavage amounted to 0.04.

Consider A40U C52U, for which the self-cleavage amounted to 0.74.

With A40U C52G, the self-cleavage stood at 0.46.

In the case of A40U C52A, the self-cleavage was found to be 0.4.

A41C G45U: the self-cleavage was determined as 0.11.

As for A41C G45A, the self-cleavage was 0.13.

Take A41C G45C: the self-cleavage is 0.06.

On to A41C G34A, for which the self-cleavage is 0.76.

Take A41C G34C: the self-cleavage came out at 0.32.

Consider A41C G34U, for which the self-cleavage was determined as 0.73.

As for A41G U12G, the self-cleavage came out at 0.21.

Consider A41G U12A, for which the self-cleavage is 0.87.

With A41G U12C, the self-cleavage came to 0.78.

Regarding A41C A8G, the self-cleavage is 0.24.

With A41C A8U, the self-cleavage was determined as 0.16.

As for A41C A8C, the self-cleavage was determined as 0.09.

A40U G51U: the self-cleavage turned out to be 0.1.

Turning to A40U G51A, the self-cleavage worked out at 0.18.

Consider A40U G51C, for which the self-cleavage was determined as 0.06.

In the case of A41G C20U, the self-cleavage is 0.85.

Turning to A41G C20G, the self-cleavage is 0.12.

Regarding A41G C20A, the self-cleavage was 0.85.

With A41G C11U, the self-cleavage is 0.34.

For A41G C11G, the self-cleavage was determined as 0.18.

In the case of A41G C11A, the self-cleavage came out at 0.12.

Take A41G C21U: the self-cleavage was determined as 0.75.

For the variant A41G C21G, the self-cleavage came to 0.13.

Take A41G C21A: the self-cleavage turned out to be 0.22.

As for A41U A7C, the self-cleavage is 0.03.

Consider A41C C9U, for which the self-cleavage came to 0.79.

For the variant A41C C9G, the self-cleavage stood at 0.41.

As to A41C C9A, the self-cleavage came out at 0.39.

Regarding A41C C20A, the self-cleavage amounted to 0.92.

A41C C20G: the self-cleavage was 0.13.

On to A41C C20U, for which the self-cleavage came out at 0.95.

For A41C C15U, the self-cleavage was determined as 0.36.

Consider A41C C15A, for which the self-cleavage came out at 0.27.

A41C C15G: the self-cleavage was determined as 0.14.

Consider A41G C26U, for which the self-cleavage was 0.17.

Consider A41G C26G, for which the self-cleavage was determined as 0.09.

For A41G C26A, the self-cleavage amounted to 0.05.

For the variant A41G G30U, the self-cleavage was 0.05.

For A41G G30A, the self-cleavage was 0.05.

For A41G G30C, the self-cleavage is 0.05.

Turning to A40U G48U, the self-cleavage was 0.04.

Regarding A40U G48A, the self-cleavage was 0.06.

As to A40U G48C, the self-cleavage amounted to 0.05.

Take A41C G19C: the self-cleavage amounted to 0.14.

On to A41C G19A, for which the self-cleavage was determined as 0.74.

For the variant A41C G19U, the self-cleavage was found to be 0.15.

In the case of A41G G23A, the self-cleavage was 0.12.

As to A41G G23C, the self-cleavage was found to be 0.07.

For A41G G23U, the self-cleavage was determined as 0.06.

For A41C C25A, the self-cleavage amounted to 0.08.

With A41C C25U, the self-cleavage came out at 0.8.

A41C C25G: the self-cleavage is 0.08.

With A41G C32A, the self-cleavage was determined as 0.06.

As for A41G C32G, the self-cleavage was found to be 0.13.

Regarding A41G C32U, the self-cleavage worked out at 0.08.

In the case of A40U G23U, the self-cleavage is 0.05.

With A40U G23C, the self-cleavage was 0.04.

As to A40U G23A, the self-cleavage came out at 0.11.

Turning to A41G, the self-cleavage was found to be 0.84.

With A41C, the self-cleavage is 0.99.

Take A41U: the self-cleavage is 1.02.

Consider A41C G22C, for which the self-cleavage was determined as 0.05.

With A41C G22U, the self-cleavage stood at 0.49.

For A41C G22A, the self-cleavage was 0.8.

Take A41G G49A: the self-cleavage came out at 0.08.

As for A41G G49U, the self-cleavage stood at 0.07.

As to A41G G49C, the self-cleavage came out at 0.06.

For the variant A41C G35C, the self-cleavage came out at 0.63.

As for A41C G35A, the self-cleavage is 0.81.

As for A41C G35U, the self-cleavage was 0.76.

Regarding A41C C11G, the self-cleavage amounted to 0.24.

Consider A41C C11A, for which the self-cleavage stood at 0.71.

Turning to A41C C11U, the self-cleavage is 0.81.

A41G C9G: the self-cleavage came out at 0.22.

On to A41G C9A, for which the self-cleavage was 0.08.

For A41G C9U, the self-cleavage amounted to 0.11.

On to A40U G42C, for which the self-cleavage amounted to 0.11.

With A40U G42U, the self-cleavage turned out to be 0.06.

Take A40U G42A: the self-cleavage came to 0.1.

Turning to A41G G45A, the self-cleavage stood at 0.09.

In the case of A41G G45C, the self-cleavage worked out at 0.05.

For the variant A41G G45U, the self-cleavage came to 0.09.

Regarding A41C C21U, the self-cleavage worked out at 1.04.

Take A41C C21G: the self-cleavage is 0.08.

Take A41C C21A: the self-cleavage amounted to 0.45.

Turning to A40U C31U, the self-cleavage stood at 0.2.

As for A40U C31G, the self-cleavage is 0.07.

A40U C31A: the self-cleavage came out at 0.02.

With A41C U37A, the self-cleavage is 0.92.

Turning to A41C U37C, the self-cleavage is 1.

On to A41C U37G, for which the self-cleavage turned out to be 1.02.

As to A40U G22A, the self-cleavage worked out at 0.32.

Take A40U G22U: the self-cleavage stood at 0.21.

Turning to A40U G22C, the self-cleavage was determined as 0.06.

Regarding A40U C14G, the self-cleavage came to 0.13.

In the case of A40U C14A, the self-cleavage stood at 0.15.

A40U C14U: the self-cleavage was determined as 0.11.

Take A41C A46G: the self-cleavage was found to be 0.06.

Take A41C A46U: the self-cleavage worked out at 0.08.

With A41C A46C, the self-cleavage was found to be 0.05.

Regarding A41G A46U, the self-cleavage stood at 0.08.

A41G A46G: the self-cleavage came out at 0.07.

Consider A41G A46C, for which the self-cleavage came to 0.06.

A40U C33A: the self-cleavage was 0.07.

On to A40U C33U, for which the self-cleavage is 0.15.

As for A40U C33G, the self-cleavage stood at 0.06.

As for A41G G50A, the self-cleavage was 0.34.

With A41G G50U, the self-cleavage turned out to be 0.91.

A41G G50C: the self-cleavage was 0.77.

Turning to A40U G54C, the self-cleavage was 0.19.

A40U G54A: the self-cleavage came to 0.25.

In the case of A40U G54U, the self-cleavage is 0.47.

For the variant A41G U18A, the self-cleavage is 0.77.

As for A41G U18G, the self-cleavage came to 0.83.

A41G U18C: the self-cleavage worked out at 0.74.

In the case of A41C C26U, the self-cleavage was 0.8.

(Values after the RNAGym collection of RNA variant scans (doi:10.1002/anie.201605470).)
